One assay relates to MCF7. The assay is described as follows: Cytotoxicity against ER-positive human MCF7 cells after 24 hrs by trypan blue staining. Type of assay: functional, cell-based. Summed up:
(§1)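 Cells grown in DMEM; 50 × 10^3 cells per well seeded and left to attach overnight, then medium replaced with fresh medium containing a range of compound concentrations for 24 hours at 37 °C. Adherent plus floating cells pooled, resuspended in PBS, and stained with 0.4% trypan blue for 3 min. Live and dead cells counted on a hemocytometer. IC50 taken from dose-response curves as the mean of three experiments. Ethanol served as positive control and untreated medium as negative control.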

Assay [1] can be described thus: Cytotoxicity against ER-refractory human MDA231 cells after 24 hrs by trypan blue staining. Type of assay: functional, cell-based. The following applies: MDA-MB-231, 24 h. The procedure, abridged:
as §1

Setting [2] is: Homo sapiens, MCF7, 24 h, read-out: IC50.

The IC50 is the concentration that inhibits the measured activity by half.

As for `Cc1cc(O)c2c(c1)C[C@@H](O)C1=C2C(=O)c2cccc(O[C@H]3C[C@@H](O)[C@H](O[C@H]4C[C@@H](O[C@H]5CC[C@H](O[C@H]6C[C@@H](O)[C@H](O[C@H]7C[C@@H](O)[C@H](O)[C@@H](C)O7)[C@@H](C)O6)[C@H](C)O5)[C@H](O)[C@@H](C)O4)[C@@H](C)O3)c2C1=O` [LANDOMYCIN V], the 50% inhibitory concentration (IC50) in the assay with MCF7 (setting [2]) came out at 6.1 µM; in assay [1], 1.5 µM.
Taken in the same sequence, the figures for `Cc1cc(O)c2c3c(ccc2c1)C(=O)c1c(O)ccc(O)c1C3=O` [ANHYDROLANDOMYCINONE] were 1.8 µM and 2 µM.
For `Cc1cc(O)c2c(c1)C[C@@H](O)C1=C2C(=O)c2cccc(O[C@H]3C[C@@H](O)[C@H](O[C@H]4C[C@@H](O)[C@H](O)[C@@H](C)O4)[C@@H](C)O3)c2C1=O` [LANDOMYCIN F], the figures for the IC50 entry (in the assay with MCF7 (mcf7); in assay [1]) were “Not Active” and 1.8 µM, respectively.
For the compound `Cc1cc(O)c2c(c1)C[C@@H](O)C1=C2C(=O)c2c(O)ccc(O[C@H]3C[C@@H](O)[C@H](O[C@H]4C[C@@H](O)[C@H](O)[C@@H](C)O4)[C@@H](C)O3)c2C1=O` [LANDOMYCIN D], the values for the IC50 (in the assay on MCF7 (setting [2]); in assay [1]) were 7.6 µM and 1.75 µM, respectively.
On to `Cc1cc(O)c2c3c(ccc2c1)C(=O)c1c(O[C@H]2C[C@@H](O)[C@H](O[C@H]4C[C@@H](O[C@H]5CC[C@H](O[C@H]6C[C@@H](O)[C@H](O[C@H]7C[C@@H](O[C@H]8CC[C@H](O)[C@H](C)O8)[C@H](O)[C@@H](C)O7)[C@@H](C)O6)[C@H](C)O5)[C@H](O)[C@@H](C)O4)[C@@H](C)O2)cccc1C3=O` [LANDOMYCIN T], for which the IC50 result in the assay on MCF7 (mcf7) was “Not Active”; in assay [1] it was 1.85 µM.
Consider `Cc1cc(O)c2c(c1)C[C@@H](O)C1=C2C(=O)c2cccc(O[C@H]3C[C@@H](O)[C@H](O[C@H]4C[C@@H](O[C@H]5CC[C@H](O[C@H]6C[C@@H](O)[C@H](O[C@H]7C[C@@H](O[C@H]8CC[C@H](O)[C@H](C)O8)[C@H](O)[C@@H](C)O7)[C@@H](C)O6)[C@H](C)O5)[C@H](O)[C@@H](C)O4)[C@@H](C)O3)c2C1=O` [LANDOMYCIN S], for which the IC50 turned out to be 6.7 µM with MCF7 (setting [2]) and 1.5 µM in assay [1].
As to `C[C@]1(O)CC(=O)c2c(ccc3c2C(=O)c2cccc(O)c2C3=O)C1` [TETRANGOMYCIN], the half-maximal inhibitory concentration (IC50) entry in the assay with MCF7 (mcf7) was “Not Active”; in assay [1], 1.55 µM.
For `Cc1cc(O)c2c(c1)C[C@@H](O)C1=C2C(=O)c2c(O)ccc(O)c2C1=O` [LANDOMYCINONE], the figures for the IC50 (with MCF7 (setting [2]); in assay [1]) were 2.1 µM and 1.4 µM, respectively.
In the case of `Cc1cc(O)c2c3c(ccc2c1)C(=O)c1c(O[C@H]2C[C@@H](O)[C@H](O[C@H]4C[C@@H](O)[C@H](O)[C@@H](C)O4)[C@@H](C)O2)ccc(O)c1C3=O` [LANDOMYCIN R], the values for the IC50 entry (with MCF7 (mcf7); in assay [1]) were “Not Active” and 1.7 µM, respectively.
For `Cc1cc(O)c2c3c(ccc2c1)C(=O)c1c(O[C@H]2C[C@@H](O)[C@H](O[C@H]4C[C@@H](O[C@H]5CC[C@H](O[C@H]6C[C@@H](O)[C@H](O[C@H]7C[C@@H](O[C@H]8CC[C@H](O)[C@H](C)O8)[C@H](O)[C@@H](C)O7)[C@@H](C)O6)[C@H](C)O5)[C@H](O)[C@@H](C)O4)[C@@H](C)O2)ccc(O)c1C3=O` [LANDOMYCIN U], the IC50 was found to be 2.1 µM in the assay with MCF7 (setting [2]) and 7.3 µM in assay [1].
Taken in the same sequence, the figures for `Cc1cc(O)c2c3c(ccc2c1)C(=O)c1c(O[C@H]2C[C@@H](O)[C@H](O[C@H]4C[C@@H](O[C@H]5CC[C@H](O[C@H]6C[C@@H](O)[C@H](O[C@H]7C[C@@H](O)[C@H](O)[C@@H](C)O7)[C@@H](C)O6)[C@H](C)O5)[C@H](O)[C@@H](C)O4)[C@@H](C)O2)cccc1C3=O` [LANDOMYCIN M] were 7.1 µM and 1.9 µM.
As for `Cc1cc(O)c2c(c1)C[C@@H](O)C1=C2C(=O)c2c(O)ccc(O[C@H]3C[C@@H](O)[C@H](O[C@H]4C[C@@H](O[C@H]5CC[C@H](O[C@H]6C[C@@H](O)[C@H](O[C@H]7C[C@@H](O)[C@H](O)[C@@H](C)O7)[C@@H](C)O6)[C@H](C)O5)[C@H](O)[C@@H](C)O4)[C@@H](C)O3)c2C1=O` [LANDOMYCIN B], the IC50 came out at 4.25 µM in the assay with MCF7 (setting [2]) and 1.8 µM in assay [1].
Turning to `Cc1cc(O)c2c3c(ccc2c1)C(=O)c1c(O)cccc1C3=O` [TETRANGULOL], the IC50 entry in the assay with MCF7 (mcf7) is “Not Active”; in assay [1], 1.5 µM.
In the case of `Cc1cc(O)c2c3c(ccc2c1)C(=O)c1c(O[C@H]2C[C@@H](O)[C@H](O[C@H]4C[C@@H](O[C@H]5CC[C@H](O[C@H]6C[C@@H](O)[C@H](O[C@H]7C[C@@H](O)[C@H](O)[C@@H](C)O7)[C@@H](C)O6)[C@H](C)O5)[C@H](O)[C@@H](C)O4)[C@@H](C)O2)ccc(O)c1C3=O` [LANDOMYCIN W], the IC50 with MCF7 (setting [2]) amounted to 6.9 µM; in assay [1], 2.65 µM.
For the compound `Cc1cc(O)c2c(c1)C[C@@H](O)C1=C2C(=O)c2c(O)ccc(O[C@H]3C[C@@H](O)[C@H](O[C@H]4C[C@@H](O[C@H]5CC[C@H](O[C@H]6C[C@@H](O)[C@H](O[C@H]7C[C@@H](O[C@H]8CC[C@H](O)[C@H](C)O8)[C@H](O)[C@@H](C)O7)[C@@H](C)O6)[C@H](C)O5)[C@H](O)[C@@H](C)O4)[C@@H](C)O3)c2C1=O` [LANDOMYCIN A], the figures for the IC50 (with MCF7 (setting [2]); in assay [1]) were 2.5 µM and 1.4 µM, respectively.
Take `Cc1cc(O)c2c3c(ccc2c1)C(=O)c1c(O[C@H]2C[C@@H](O)[C@H](O[C@H]4C[C@@H](O)[C@H](O)[C@@H](C)O4)[C@@H](C)O2)cccc1C3=O` [LANDOMYCIN O]: the concentration for half-maximal inhibition (IC50) entry in the assay on MCF7 (mcf7) is “Not Active”; in assay [1] it was 3.55 µM.
Regarding `Cc1cc(O)c2c3c(ccc2c1)C(=O)c1c(O[C@H]2C[C@@H](O)[C@H](O[C@H]4C[C@@H](O[C@H]5CC[C@H](O)[C@H](C)O5)[C@H](O)[C@@H](C)O4)[C@@H](C)O2)cccc1C3=O` [LANDOMYCIN P], the 50% inhibitory concentration (IC50) entry in the assay with MCF7 (mcf7) was “Not Active”; in assay [1], 3.55 µM.
Take `Cc1cc(O)c2c3c(ccc2c1)C(=O)c1c(O[C@H]2C[C@@H](O)[C@H](O[C@H]4C[C@@H](O[C@H]5CC[C@H](O)[C@H](C)O5)[C@H](O)[C@@H](C)O4)[C@@H](C)O2)ccc(O)c1C3=O` [LANDOMYCIN Q]: the results for the IC50 entry (in the assay with MCF7 (mcf7); in assay [1]) were “Not Active” and 3.85 µM, respectively.

Source of the values: ChEMBL document CHEMBL1667724, “Landomycins P-W, cytotoxic angucyclines from Streptomyces cyanogenus S-136” (J Nat Prod, 2011).
